Experimental data as given in ChEMBL document CHEMBL1136847, “Syntheses and potential anti-prostate cancer activities of ionone-based chalcones” (Bioorg Med Chem Lett, 2009).
pIC50: −log10 of the molar value. Calls of active or inactive are those of the source. The rule behind the calls is not given here.

Assays:
[1] = system: CWR22R; experiment: Cytotoxicity against human 22Rv1 cells with H874Y AR mutant after 72 hrs by MTT assay; assay type: functional, cell-based; details: 22Rv1, 72 h
Outline: (§1)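 Cells seeded at 6000–7000 per well in RPMI 1640 with 10% FBS, penicillin and streptomycin, left overnight, then exposed to a range of concentrations from DMSO stock (final DMSO 0.5%) for 72 h. MTT added for a further 2 h and formazan from viable cells read. IC50 taken from survival curves, 50% inhibition relative to 0.5% DMSO control; top concentration 150 µM.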

[2] = system: LNCaP; experiment: Cytotoxicity against androgen-dependent human LNCAP cells with T877A AR mutant after 72 hrs by MTT assay; assay type: functional, cell-based; outline: as §1
[3] = system: PC-3; experiment: Cytotoxicity against androgen-independent human PC3 cells after 72 hrs by MTT assay; assay type: functional, cell-based; details: for pIC50: PC-3, 72 h; outline: as §1
[4] = Cytotoxicity against androgen-dependent human MDA PCa 2b cells with T877A/L701H AR mutant after 72 hrs by MTT assay; assay type: functional, cell-based
Outline: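 Seeded at 6000–7000 cells per well in BRFF-HPC1 medium with 20% FBS, incubated overnight, then treated with serial concentrations diluted from DMSO stock (final DMSO 0.5%) for 72 h. Viability by MTT, 2 h with reagent, formazan measured. IC50 from survival curves as 50% inhibition versus 0.5% DMSO vehicle; maximum concentration tested 150 µM.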

[5] = Cytotoxicity against androgen-independent human C4-2B cells with T877A mutant after 72 hrs by MTT assay; assay type: functional, cell-based; details: LNCaP C4-2B; outline: as §1
[6] = Cytotoxicity against human RWPE1 cells after 72 hrs by MTT assay; assay type: cell-based; details: RWPE-1, 72 h
Outline: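 Non-tumorigenic prostate epithelial line plated at 6000–7000 cells per well in keratinocyte serum-free medium with 0.05 mg/mL bovine pituitary extract and 5 ng/mL EGF; overnight attachment, then compounds at various concentrations in 0.5% final DMSO for 72 h. MTT 2 h, formazan read; IC50 from survival curves versus DMSO control.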

CC1=C(/C=C/C(=O)/C=C/c2cc(F)cc(C(F)(F)F)c2)C(C)(C)CCC1O (centres undefined)
pIC50 [1]: 5.62
pIC50 [2]: 5.96
pIC50 [3]: 5.52

CC1=C(/C=C/C(=O)/C=C/c2cc(C(F)(F)F)cc(C(F)(F)F)c2)C(C)(C)CCC1O (centres undefined)
pIC50 [1]: 5.66
pIC50 [4]: 5.46
pIC50 [2]: 5.68
pIC50 [3]: 5.15

CC1=C(/C=C/C(=O)/C=C/c2cccc([N+](=O)[O-])c2)C(C)(C)CCC1
pIC50 [2]: 5.57
pIC50 [3]: 5.00

CC1=C(/C=C/C(=O)/C=C/c2ccc(-c3ccccc3)cc2)C(C)(C)CCC1
pIC50 [2]: 4.83
pIC50 [3]: 4.32

CC1=CCCC(C)(C)C1/C=C/C(=O)/C=C/c1ccc(C(F)(F)F)cc1 (centres undefined)
pIC50 [1]: 5.48
pIC50 [4]: 5.15
pIC50 [2]: 5.33
pIC50 [5]: 5.28
pIC50 [3]: 5.10

CC1=CCCC(C)(C)C1/C=C/C(=O)/C=C/c1ccccc1F (centres undefined)
pIC50 [1]: 5.03
pIC50 [4]: 5.08
pIC50 [2]: 5.80
pIC50 [5]: 5.22
pIC50 [3]: 5.32

CC1=C(/C=C/C(=O)/C=C/c2c(F)cccc2C(F)(F)F)C(C)(C)CCC1O (centres undefined)
pIC50 [1]: 5.05
pIC50 [2]: 5.31
pIC50 [3]: 5.06

CC1=C(/C=C/C(=O)/C=C/c2ccc(O)c([N+](=O)[O-])c2)C(C)(C)CCC1
pIC50 [2]: 4.57
pIC50 [3]: < 4.30

CC1=C(/C=C/C(=O)/C=C/c2cccc(F)c2)C(C)(C)CCC1O (centres undefined)
pIC50 [1]: 5.25
pIC50 [2]: 5.36
pIC50 [3]: 4.80

CC1=C(/C=C/C(=O)/C=C/c2ccccc2)C(C)(C)CCC1O (centres undefined)
pIC50 [1]: 5.10
pIC50 [4]: 4.90
pIC50 [2]: 5.24
pIC50 [5]: 5.74
pIC50 [3]: 4.81

CC1=C(/C=C/C(=O)/C=C/c2cccc(C#N)c2)C(C)(C)CCC1O (centres undefined)
pIC50 [6]: 5.72
pIC50 [1]: 5.66
pIC50 [2]: 5.74
pIC50 [3]: 5.14

CC1=C(/C=C/C(=O)/C=C/c2cc(C(F)(F)F)cc(C(F)(F)F)c2)C(C)(C)CCC1
pIC50 [2]: 5.06
pIC50 [3]: 5.14

CC(=O)/C=C/C1C(C)=CCCC1(C)C (stereo not drawn) [ALPHA-IONONE]
pIC50 [2]: 3.82
Activity [3]: inactive

CC1=C(/C=C/C(=O)/C=C/c2ccc(F)cc2)C(C)(C)CCC1
pIC50 [2]: 5.14
pIC50 [3]: 4.59

CC1=C(/C=C/C(=O)/C=C/c2ccc(C(F)(F)F)cc2F)C(C)(C)CCC1O (centres undefined)
pIC50 [1]: 5.42
pIC50 [2]: 5.59
pIC50 [3]: 5.34

CC1=C(/C=C/C(=O)/C=C/c2cccc(C)c2)C(C)(C)CCC1
pIC50 [2]: 4.75
pIC50 [3]: 4.46

CC1=C(/C=C/C(=O)/C=C/c2ccc(F)c(C(F)(F)F)c2)C(C)(C)CCC1O (centres undefined)
pIC50 [1]: 5.49
pIC50 [4]: 5.00
pIC50 [2]: 5.66
pIC50 [5]: 5.14
pIC50 [3]: 5.14

CC1=C(/C=C/C(=O)/C=C/c2ccc([N+](=O)[O-])cc2)C(C)(C)CCC1O (centres undefined)
pIC50 [1]: 5.39
pIC50 [2]: 5.38
pIC50 [3]: 4.82

CC1=C(/C=C/C(=O)/C=C/c2cccc(F)c2)C(C)(C)CCC1
pIC50 [2]: 4.89
pIC50 [3]: 4.73

CC1=C(/C=C/C(=O)/C=C/c2cc([N+](=O)[O-])ccc2Cl)C(C)(C)CCC1
pIC50 [2]: 5.38
pIC50 [3]: 4.72

CC1=C(/C=C/C(=O)/C=C/c2ccccc2F)C(C)(C)CCC1O (centres undefined)
pIC50 [1]: 5.48
pIC50 [2]: 5.54
pIC50 [3]: 4.98

CC1=C(/C=C/C(=O)/C=C/c2cccc(C(F)(F)F)c2F)C(C)(C)CCC1O (centres undefined)
pIC50 [2]: 5.96
pIC50 [3]: 5.68

CC1=CCCC(C)(C)C1/C=C/C(=O)/C=C/c1cc(C(F)(F)F)ccc1F (centres undefined)
pIC50 [1]: 5.46
pIC50 [4]: 5.52
pIC50 [2]: 5.77
pIC50 [5]: 5.33
pIC50 [3]: 5.51

COc1ccc(/C=C/C(=O)/C=C/C2=C(C)CCCC2(C)C)cc1OC
pIC50 [2]: 5.02
pIC50 [3]: 4.38

CC1=CCCC(C)(C)C1/C=C/C(=O)/C=C/c1cccc([N+](=O)[O-])c1 (centres undefined)
pIC50 [1]: 5.33
pIC50 [4]: 5.23
pIC50 [2]: 5.48
pIC50 [5]: 5.40
pIC50 [3]: 5.54

CC1=C(/C=C/C(=O)/C=C/c2cccc([N+](=O)[O-])c2)C(C)(C)CCC1O (centres undefined)
pIC50 [6]: 5.72
pIC50 [1]: 5.72
pIC50 [4]: 5.22
pIC50 [2]: 5.70
pIC50 [3]: 5.24

CC1=C(/C=C/C(=O)/C=C/c2ccccc2F)C(C)(C)CCC1
pIC50 [2]: 4.97
pIC50 [3]: 4.66

CC1=C(/C=C/C(=O)/C=C/c2cc(C(F)(F)F)ccc2C(F)(F)F)C(C)(C)CCC1O (centres undefined)
pIC50 [4]: 5.40
pIC50 [2]: 5.49
pIC50 [3]: 5.72

COc1cc(/C=C/C(=O)/C=C/C2=C(C)CCCC2(C)C)ccc1O
pIC50 [2]: 5.02
pIC50 [3]: 4.67

CC1=C(/C=C/C(=O)/C=C/c2cccc(C(F)(F)F)c2)C(C)(C)CCC1
pIC50 [2]: 5.55
pIC50 [3]: 5.11

CC1=C(/C=C/C(=O)/C=C/c2ccc(C(F)(F)F)cc2)C(C)(C)CCC1
pIC50 [2]: 5.04
pIC50 [3]: 4.92

CC1=C(/C=C/C(=O)/C=C/c2ccc(F)cc2)C(C)(C)CCC1O (centres undefined)
pIC50 [1]: 5.12
pIC50 [2]: 5.41
pIC50 [5]: 5.40
pIC50 [3]: 5.21

CC1=CCCC(C)(C)C1/C=C/C(=O)/C=C/c1ccccc1C(F)(F)F (centres undefined)
pIC50 [1]: 4.74
pIC50 [2]: 4.65
pIC50 [5]: 4.93
pIC50 [3]: 4.72

CC1=C(/C=C/C(=O)/C=C/c2ccccc2C(F)(F)F)C(C)(C)CCC1O (centres undefined)
pIC50 [1]: 5.64
pIC50 [4]: 5.54
pIC50 [2]: 5.54
pIC50 [3]: 5.43

CC1=C(/C=C/C(=O)/C=C/c2cc(C(F)(F)F)ccc2F)C(C)(C)CCC1O (centres undefined)
pIC50 [1]: 5.70
pIC50 [2]: 5.77
pIC50 [3]: 5.44

CCOc1ccc(/C=C/C(=O)/C=C/C2=C(C)CCCC2(C)C)cc1OCC
pIC50 [2]: 5.09
pIC50 [3]: < 4.30

CC1=C(/C=C/C(=O)/C=C/c2ccc(C(F)(F)F)cc2)C(C)(C)CCC1O (centres undefined)
pIC50 [1]: 5.49
pIC50 [4]: 5.03
pIC50 [2]: 5.52
pIC50 [3]: 4.99

CC1=CCCC(C)(C)C1/C=C/C(=O)/C=C/c1cccc(C(F)(F)F)c1 (centres undefined)
pIC50 [1]: 5.54
pIC50 [4]: 5.36
pIC50 [2]: 6.00
pIC50 [5]: 5.36
pIC50 [3]: 5.28

CCOC(OCC)c1cccc(/C=C/C(=O)/C=C/C2=C(C)C(O)CCC2(C)C)c1 (centres undefined)
pIC50 [2]: 5.74
pIC50 [3]: 5.33

CC1=C(/C=C/C(=O)/C=C/c2cccc(C)c2)C(C)(C)CCC1O (centres undefined)
pIC50 [1]: 5.36
pIC50 [4]: 4.72
pIC50 [2]: 5.39
pIC50 [3]: 5.21

COc1ccc(/C=C/C(=O)/C=C/C2=C(C)CCCC2(C)C)cc1O
pIC50 [2]: 5.00
pIC50 [3]: 4.43

CC1=CCCC(C)(C)C1/C=C/C(=O)/C=C/c1cccc(C)c1 (centres undefined)
pIC50 [1]: 4.82
pIC50 [2]: 4.91
pIC50 [5]: 5.21
pIC50 [3]: 5.23

COc1cccc(/C=C/C(=O)/C=C/C2=C(C)C(O)CCC2(C)C)c1 (centres undefined)
pIC50 [2]: 5.31
pIC50 [3]: 5.19
